Our source for the inhibition in vivo and inhibition values is ChEMBL document CHEMBL3259611, “Suppression of inflammatory responses by handelin, a guaianolide dimer from Chrysanthemum boreale, via downregulation of NF-κB signaling and pro-inflammatory cytokine production” (J Nat Prod, 2014).

In one test the test system is Rattus norvegicus. Description: Antiinflammatory activity in rat paw edema model assessed as inhibition of carrageenan-induced paw edema at 20 mg/kg, po administered 30 mins prior to carrageenan challenge measured after 4 hrs relative to vehicle-treated control. The format is functional. In a few lines: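 Male Sprague–Dawley rats (150–170 g, 5 weeks old); compound dissolved in 0.5% CMC-Na and given orally 30 min before subplantar injection of 0.1 mL 1% carrageenan suspension in saline into the right hind paw, with saline injected into the left. Paw volume read by plethysmometer at 0 h and up to 6 h; n = 6.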
In general terms: Carrageenan injected into the paw causes an acute inflammation.

The target of test [1] is T1, Nuclear factor NF-kappa-B p105 subunit (Mus musculus) (UniProt P25799).
T1 sequence (whole entry): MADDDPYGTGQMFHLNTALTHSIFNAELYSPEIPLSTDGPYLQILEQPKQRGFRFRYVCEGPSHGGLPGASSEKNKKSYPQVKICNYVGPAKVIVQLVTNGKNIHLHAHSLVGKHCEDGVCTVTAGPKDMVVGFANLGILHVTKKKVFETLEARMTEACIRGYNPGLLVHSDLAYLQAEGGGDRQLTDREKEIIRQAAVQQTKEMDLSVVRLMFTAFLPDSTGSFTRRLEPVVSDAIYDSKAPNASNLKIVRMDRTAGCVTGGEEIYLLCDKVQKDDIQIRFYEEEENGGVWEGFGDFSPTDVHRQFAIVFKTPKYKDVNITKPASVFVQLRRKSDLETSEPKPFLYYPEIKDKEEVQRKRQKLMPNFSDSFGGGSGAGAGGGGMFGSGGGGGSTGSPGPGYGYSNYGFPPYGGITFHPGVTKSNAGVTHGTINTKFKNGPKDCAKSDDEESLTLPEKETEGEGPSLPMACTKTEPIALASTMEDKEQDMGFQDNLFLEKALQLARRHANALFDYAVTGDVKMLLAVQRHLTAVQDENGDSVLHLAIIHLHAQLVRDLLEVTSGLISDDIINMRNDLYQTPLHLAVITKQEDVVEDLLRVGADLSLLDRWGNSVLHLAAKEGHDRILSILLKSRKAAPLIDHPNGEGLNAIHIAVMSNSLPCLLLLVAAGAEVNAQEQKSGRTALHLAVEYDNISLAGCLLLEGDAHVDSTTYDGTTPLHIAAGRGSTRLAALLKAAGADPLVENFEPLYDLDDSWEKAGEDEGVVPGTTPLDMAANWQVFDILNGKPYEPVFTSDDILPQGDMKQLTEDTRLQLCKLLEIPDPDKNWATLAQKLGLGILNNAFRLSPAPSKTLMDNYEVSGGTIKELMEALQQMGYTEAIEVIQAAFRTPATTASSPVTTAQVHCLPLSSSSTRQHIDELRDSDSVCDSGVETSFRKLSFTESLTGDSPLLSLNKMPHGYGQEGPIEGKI
The experiment in a line: Inhibition of LPS-induced NF-kappaB p50 binding to DNA in mouse RAW264.7 cells at 10 to 40 uM after 1.5 hrs by spectrophotometry in presence of mutant oligonucleotide. The format is cell-based.

The source made the active and inactive calls. The rule behind the calls is not given here.

As usually defined, the inhibition in vivo is the change of the read-out against control, counted positive when it falls. With `C=C1C(=O)O[C@@H]2[C@@H]3[C@@]4(C=C[C@@]3(C)[C@]3(C4)C(=O)O[C@@H]4[C@H]5C(C)=CC[C@H]5[C@](C)(O)C[C@H](OC(C)=O)[C@H]43)[C@](C)(O)CC[C@@H]12`, the inhibition in vivo at 20 mg/kg in the test on Rattus norvegicus stood at 35%. For the same molecule, the inhibition result in test [1] was “Active”.
